The text below walks through data of ChEMBL document CHEMBL4007450, “Development of 1,2,4-Oxadiazoles as Potent and Selective Inhibitors of the Human Deacetylase Sirtuin 2: Structure-Activity Relationship, X-ray Crystal Structure, and Anticancer Activity” (J Med Chem, 2017).

Active and inactive are the calls of the source. The rule behind the calls is not given here. A value given as a limit tells only on which side of the number the result lay.

What is called IC50 is the concentration that inhibits the measured activity by half.

Test [1] deals with T1, NAD-dependent protein deacetylase sirtuin-3, mitochondrial (Homo sapiens) (UniProt Q9NTG7).
T1 sequence (whole entry): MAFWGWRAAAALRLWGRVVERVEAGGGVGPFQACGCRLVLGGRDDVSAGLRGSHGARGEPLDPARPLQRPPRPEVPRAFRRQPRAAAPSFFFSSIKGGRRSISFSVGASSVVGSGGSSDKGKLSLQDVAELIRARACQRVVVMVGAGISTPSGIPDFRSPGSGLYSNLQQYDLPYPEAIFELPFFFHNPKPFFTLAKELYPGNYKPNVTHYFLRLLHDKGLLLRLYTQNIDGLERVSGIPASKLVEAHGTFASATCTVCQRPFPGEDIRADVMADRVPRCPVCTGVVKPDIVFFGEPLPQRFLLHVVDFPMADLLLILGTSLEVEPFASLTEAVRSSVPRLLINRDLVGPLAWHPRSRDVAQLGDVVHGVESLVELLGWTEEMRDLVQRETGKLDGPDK
The test can be described thus: Inhibition of human SIRT3 (114 to 380 residues) activity expressed in Escherichia coli using AceCS2 peptide as substrate up to 100 uM after 45 mins in presence of NAD+ by pNCA/GDH-based microplate spectrophotometric analysis. The method, boiled down:
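Same pNCA/GDH-coupled 340 nm NADPH read-out as the Sirt2 assay, using 20 mM Na-phosphate pH 7.8 with 3% DMSO at 20 °C for 45 min. Sirt3 (114-380) was used at 5 µM with AceCS2 peptide TRSGacKVMR as substrate. Inhibitors were tested up to 100 µM.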

Test [2] concerns the target T2, NAD-dependent protein deacetylase sirtuin-1 (Homo sapiens) (UniProt Q96EB6).
T2 sequence (whole entry): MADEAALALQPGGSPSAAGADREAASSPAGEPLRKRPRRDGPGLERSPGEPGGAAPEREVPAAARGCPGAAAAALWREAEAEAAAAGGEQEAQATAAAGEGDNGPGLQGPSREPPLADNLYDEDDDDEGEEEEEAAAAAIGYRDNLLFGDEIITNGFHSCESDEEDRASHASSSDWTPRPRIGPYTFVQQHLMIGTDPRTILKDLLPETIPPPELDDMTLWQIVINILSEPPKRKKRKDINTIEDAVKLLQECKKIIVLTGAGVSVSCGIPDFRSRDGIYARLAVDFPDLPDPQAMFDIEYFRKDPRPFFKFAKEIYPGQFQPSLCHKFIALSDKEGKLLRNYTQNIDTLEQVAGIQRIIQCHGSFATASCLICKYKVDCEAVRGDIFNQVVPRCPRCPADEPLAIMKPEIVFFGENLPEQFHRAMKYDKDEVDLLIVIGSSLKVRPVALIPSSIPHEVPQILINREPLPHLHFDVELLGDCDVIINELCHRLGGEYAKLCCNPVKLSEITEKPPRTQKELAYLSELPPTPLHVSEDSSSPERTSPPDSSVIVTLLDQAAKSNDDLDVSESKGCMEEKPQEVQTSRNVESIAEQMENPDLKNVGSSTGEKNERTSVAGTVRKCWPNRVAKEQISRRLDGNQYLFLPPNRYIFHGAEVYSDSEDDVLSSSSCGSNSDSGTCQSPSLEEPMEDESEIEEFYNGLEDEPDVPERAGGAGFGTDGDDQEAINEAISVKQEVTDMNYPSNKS
The test can be described thus: Inhibition of human full length SIRT1 activity expressed in Escherichia coli using p53 peptide as substrate up to 100 uM after 45 mins in presence of NAD+ by pNCA/GDH-based microplate spectrophotometric analysis. Summed up: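 Full-length Sirt1 at 2 µM with p53 peptide RHKacKLMFK as substrate. Activity was measured in the same coupled pNCA/GDH mix as for Sirt2 (α-ketoglutarate, NADPH, Na-phosphate pH 7.8, 3% DMSO), following NADPH oxidation at 340 nm at 20 °C for 45 min. Compounds were tested up to 100 µM.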

Test [3] has as its target NAD-dependent protein deacylase sirtuin-5, mitochondrial (Homo sapiens) (UniProt Q9NXA8). Description: Inhibition of human SIRT5 (34 to 302 residues) deacetylase activity expressed in Escherichia coli using Prx1 peptide as substrate up to 100 uM after 45 mins in presence of NAD+ by pNCA/GDH-based microplate spectrophotometric analysis.
The test system of test [4] is U-937. The test can be described thus: Effect on cell cycle arrest in human U937 cells at 25 uM after 48 hrs by propidium iodide staining-based FACS analysis. Format: functional. For orientation: A flow cytometer gives signals particle by particle.
Test [5] has as its system NB-4. The test can be described thus: Induction of apoptosis in human NB4 cells assessed as pre-G1 accumulation at 10 uM after 48 hrs by propidium iodide staining-based FACS analysis. The class given is functional, cell-based. Summed up:
(§1)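 Leukemia cells (U937, NB4, HL-60, K562) were grown in RPMI-1640 with 10% FBS, 2 mM L-glutamine and antibiotics, then treated for 48 h at 5, 10, 25 and 50 μM. 2.5×10^5 cells were stained 30 min in the dark in hypotonic PI buffer (0.1% Triton X-100, 0.1% citrate, 50 µg/mL PI, RNase A). Apoptosis was scored as pre-G1 content by flow cytometry. Duplicates, mean ± SD.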

For test [6], the system named is U-937. Description: Induction of apoptosis in human U937 cells assessed as pre-G1 accumulation at 50 uM after 48 hrs by propidium iodide staining-based FACS analysis. Format: functional. Summed up:
as §1

The test system of a further test is OCI-AML-3. The test can be described thus: Antiproliferative activity against human OCI-AML3 cells harboring NPM1c+, DNMT3A R882C mutant assessed as cell growth inhibition after 48 hrs by WST1 assay. The class given is functional, cell-based. Conditions: OCI-AML-3, 48 h. Summed up:
(§2)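 WST-1 proliferation assay. Cells plated in triplicate at 5×10^3 cells/well and exposed to increasing compound concentrations for 48 h at 37 °C, 5% CO2. WST-1 reagent was then added for 1 h. IC50 was obtained by nonlinear regression of each cell line's dose-response curve.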
(In general: Tetrazolium dyes change colour on reduction, which living cells bring about.)

Test [7] in a line: Antiproliferative activity against human IMS-M2 cells harboring NPM1c+ assessed as cell growth inhibition after 48 hrs by WST1 assay. Format: functional, cell-based. Conditions: IMS-M2, 48 h. Summed up:
as §2

A further test concerns OCI-AML2. The test can be described thus: Antiproliferative activity against human OCI-AML2 cells harboring DNMT3A R635W mutant assessed as cell growth inhibition after 48 hrs by WST1 assay. Conditions: OCI-AML2, 48 h. Format: functional, cell-based. Summed up:
as §2

A further test deals with MV4-11. Description: Antiproliferative activity against human MV4-11 cells harboring FLT3-ITD [t(4;11)(q21;q23)], MLL/MLLT2(AF4) mutant assessed as cell growth inhibition after 48 hrs by WST1 assay. The settings on record: MV4-11, 48 h. Format: functional, cell-based. The method, boiled down: as §2
Another test concerns Kasumi 1. The test can be described thus: Antiproliferative activity against human Kasumi-1 cells harboring AML1-ETO [t(8:21)] mutant assessed as cell growth inhibition after 48 hrs by WST1 assay. Conditions: Kasumi 1, 48 h. The class given is functional, cell-based. Summed up: as §2
Test [8] has as its system U-937. Description: Antiproliferative activity against human U937 cells harboring p53+/- assessed as cell growth inhibition after 48 hrs by WST1 assay. Format: functional, cell-based. The settings on record: U-937, 48 h. Summed up:
as §2

Test [9] concerns NB-4. Description: Antiproliferative activity against human NB4 cells harboring PML-RARalpha [t(15;17)(q22;q12)] mutant assessed as cell growth inhibition after 48 hrs by WST1 assay. Conditions: NB-4, 48 h. Format: functional, cell-based. Summed up: as §2
The next test has as its system HL-60. The test can be described thus: Antiproliferative activity against human p53 deficient HL60 cells assessed as cell growth inhibition after 48 hrs by WST1 assay. The class given is functional, cell-based. The settings on record: HL-60, 48 h. The method, boiled down:
as §2

A further test relates to KARPAS-299. Description: Antiproliferative activity against human KARPAS299 cells harboring NPM1/ALK, [t(2;5)(p23;q35)] mutant assessed as cell growth inhibition after 48 hrs by WST1 assay. The class given is functional, cell-based. The settings on record: KARPAS-299, 48 h. Summed up: as §2
Test [10] concerns the target NAD-dependent protein deacylase sirtuin-5, mitochondrial (Homo sapiens) (UniProt Q9NXA8). Description: Inhibition of human SIRT5 (34 to 302 residues) desuccinylase activity expressed in Escherichia coli using peptide as substrate up to 100 uM after 45 mins in presence of NAD+ by pNCA/GDH-based microplate spectrophotometric analysis.

Chain of NAD-dependent protein deacylase sirtuin-5, mitochondrial (Homo sapiens) (Q9NXA8 37-310 limits assumed): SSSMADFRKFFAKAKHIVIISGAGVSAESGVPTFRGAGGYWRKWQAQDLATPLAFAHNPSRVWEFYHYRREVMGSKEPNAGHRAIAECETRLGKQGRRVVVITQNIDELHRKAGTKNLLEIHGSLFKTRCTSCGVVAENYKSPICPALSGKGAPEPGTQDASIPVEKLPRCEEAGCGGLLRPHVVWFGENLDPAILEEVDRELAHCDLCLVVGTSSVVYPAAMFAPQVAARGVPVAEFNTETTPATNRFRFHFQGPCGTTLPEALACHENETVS

Consider `BrCCCc1nc(-c2ccc(Br)cc2)no1`, for which the inhibition entry in test [1], in test [2], in test [3] and in test [10] was “inactive” throughout. The outcome in the test with U-937 [4] was inactive. For the same molecule, the result with NB-4 [5] was Active. In addition, the Activity with U-937 [6] is >80%. In addition, the IC50 in the test on OCI-AML-3 was 66 µM; in test [7], 100 µM; with OCI-AML2 it was 85 µM; in the test on MV4-11, 38 µM; with Kasumi 1 it was 56 µM; in the test on U-937 [8] it was > 100 µM. Also, the IC50 with NB-4 [9] came to 49 µM; in the test with HL-60, 100 µM; with KARPAS-299, 25 µM.
